Screening results: PubChem BioAssay, several laboratories
Compounds with a hit are over-represented: about 2.3% of the library has one in this group of screens.
EWS-Fli block – EWS/Fli transcriptional activity inhibition; A673 NR0B1-luciferase reporter, viability-normalised; inhibition, % at 12.6 µM; 350,000 compounds, 0.67% hits;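 active = mean inhibition of at least 50% after viability correction, with every replicate also passing that limit; inconclusive = mean reaches 50% but only one of two replicates passes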;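 note: firefly luciferase signal divided by Alamar Blue viability fluorescence both relative to DMSO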
XiGFP reactiv – reactivates the inactive X chromosome in mouse fibroblasts; AID 743238; activation, % at 7.58 µM; 360,000 compounds, 0.055% hits; XiGFP mouse fibroblasts, % GFP-positive cells imaging, 3 d; cells co-treated with 5-aza-dC sensitizer; scaled so ellipticine positive control = 100%;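 active = mean normalized replicate activation at least 10% and every replicate at or above 10%; inconclusive = only one of the two criteria met; inactive = mean below 10% and not all replicates reach 10%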;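 note: 0% = median of on-plate neutral control wells and 100% = ellipticine 6 µM median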
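Material: SV40-immortalized XiGFP fibroblast cells, line 68-5-11 | Buffer or medium: DMEM containing 5-aza-dC | Dosing: One concentration, pinned | Times: 3 d treatment, 15 min room-temperature fixation | Controls: Ellipticine 6 µM positive control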
LGR2 inh – blocks bursicon-induced cAMP signaling via Drosophila LGR2; 380,000 compounds, 0.35% hits; inhibition, % at 9.99 µM; AID 720647; HEK293 LGR2, CRE-luciferase, bursicon-stimulated, 4 h;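 active = drop in luminescence signal, shown as inhibition above about 50% in the replicate tests, limit read from the data, passing the limit was not always enough; inconclusive = probably only some replicates passing the limit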;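 note: agonist challenge used bursicon conditioned medium at about half maximal strength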
TROY signal inh – blocks TROY-dependent signaling in reporter cells | Q293 LMP1-TROYcd NF-kB luciferase reporter, 4 h | inhibition, % at 10 µM | 360,000 compounds, 0.98% hits;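 active = compounds whose plate-normalised and pattern-corrected inhibition of the luciferase reporter signal at the single screening dose is 50% or more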
FN deposit inh – fibronectin deposition inhibition; AH1F fibroblasts, Alexa488-fibronectin deposition fluorescence, overnight; inhibition, % at 12.6 µM; 350,000 compounds, 0.086% hits; AID 743247;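 active = mean inhibition across replicates of 30% or more, regardless of how many single replicates reach that level; inconclusive = mean under 30% yet at least half of replicates reach 30%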;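 note: positive control wells lacked labelled fibronectin entirely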
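Schedule: 1 h cell adhesion before compound, then overnight fibronectin incubation; test system: AH1F fibroblast monolayer depositing Alexa488-labelled fibronectin into matrix; quantity: 10000 AH1F cells per well; probe or stimulus: fluorescent fibronectin at 24 nM final; signal: fluorescence, ex 485 nm, em 525 nm; evaluation: percent inhibition as loss of matrix-bound fibronectin fluorescence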
TWEAK-Fn14 inh – TWEAK-Fn14 signaling inhibition | 360,000 compounds, 2% hits | TWEAK-stimulated Fn14 reporter cells, luciferase luminescence, 8 h | inhibition, % at 10 µM; in the data active = inhibition above about 50%
An asterisk follows results filed as active.

How did COc1ccc2[nH]c3c(c2c1)CCN1C(=O)C(CC(=O)NCc2ccco2)C[C@H](C(=O)N2CCCCC2)[C@@]31C (stereo partly specified) do in these assays?
EWS-Fli block: -6.8; XiGFP reactiv: 0.0; LGR2 inh: 13.4; TROY signal inh: -1.4; FN deposit inh: 6.2; TWEAK-Fn14 inh: -4.2

What do the screens show for `O=S(=O)(c1ccccc1)N1CC2(C1)[C@H](c1ccccc1)[C@H](CO)N2CC1CCCC1`?
EWS-Fli block: 1.4; XiGFP reactiv: 0.0; LGR2 inh: 29.3

How did CN(C)c1cccc(/C=C(\C#N)c2ccccc2)c1 do in these assays?
EWS-Fli block: 55.0*; XiGFP reactiv: 0.1; LGR2 inh: 11.7; TROY signal inh: -29.7; FN deposit inh: 18.4; TWEAK-Fn14 inh: 31.0

How did N#Cc1c(-c2ccccc2)nc(SCC(=O)N(c2ccccc2)c2ccccc2)[nH]c1=O do in these assays?
EWS-Fli block: 12.3; XiGFP reactiv: 0.4; LGR2 inh: 9.9; TROY signal inh: 18.4; FN deposit inh: -4.0; TWEAK-Fn14 inh: 4.0

What do the screens show for `COc1cc(/C=N/NC(=O)Cc2ccccc2)ccc1Oc1ccc([N+](=O)[O-])cc1[N+](=O)[O-]`?
EWS-Fli block: -3.1; XiGFP reactiv: 0.2; LGR2 inh: 0.8; TROY signal inh: 20.8; FN deposit inh: 2.8; TWEAK-Fn14 inh: 52.1*

Results for CCC(C)(NC(=O)c1ccc2c(c1)OCO2)C(=O)NC1CCCCC1 (stereo unspecified) ?
EWS-Fli block: -1.8; XiGFP reactiv: 0.1; LGR2 inh: -11.2; TROY signal inh: 6.9; FN deposit inh: 7.3; TWEAK-Fn14 inh: 51.1*

What do the screens show for `Cc1ccc2[nH]c3c(N4CCN(Cc5ccc6c(c5)OCO6)CC4)ncnc3c2c1`?
FN deposit inh: 2.7

What do the screens show for `COc1ccc(/C=C/c2nc3ccccc3n2C)cc1`?
EWS-Fli block: 80.7*; XiGFP reactiv: 0.0; LGR2 inh: 96.1*; TROY signal inh: 47.6; FN deposit inh: 4.5; TWEAK-Fn14 inh: 76.0*

How did O=S(=O)(Nc1nc(-c2sccc2Cl)cs1)c1cc(Cl)ccc1Cl do in these assays?
TROY signal inh: 57.8*; TWEAK-Fn14 inh: -17.7

What do the screens show for `CCc1nnc(NC(=O)c2nn(-c3ccccc3)nc2C)s1`?
EWS-Fli block: -2.7; XiGFP reactiv: -0.2; LGR2 inh: 13.5; TROY signal inh: -15.7; FN deposit inh: -0.1; TWEAK-Fn14 inh: -2.3

Results for O=C(Cc1ccccn1)c1ccccc1 ?
EWS-Fli block: -17.4; XiGFP reactiv: 0.2; LGR2 inh: -6.2; TROY signal inh: 3.3; FN deposit inh: 8.2; TWEAK-Fn14 inh: 7.0

How did O=C1NCC(=O)N2[C@@H]1C[C@@H](C(=O)NCc1ccc(F)cc1)[C@H]2c1ccc(O)cc1 do in these assays?
EWS-Fli block: 2.1

Results for COC(=O)c1ccccc1NC(=O)c1ccc(COc2ccc(C)c(C)c2)o1 ?
TWEAK-Fn14 inh: 81.2*

What do the screens show for `CCc1ccccc1NC1Nc2cc(C)nn2S1` (stereo unspecified)?
EWS-Fli block: -1.3; XiGFP reactiv: 0.3; LGR2 inh: -2.7; TROY signal inh: 6.9; FN deposit inh: -3.5; TWEAK-Fn14 inh: 56.6*

How did Cc1cccc(NC(=O)COc2ccc3c(c2)CCC3)n1 do in these assays?
EWS-Fli block: -18.6; XiGFP reactiv: 0.0; LGR2 inh: -80.3; TROY signal inh: -58.4; FN deposit inh: -3.8; TWEAK-Fn14 inh: -15.3

How did O=C(Cn1cnc2c(NCc3ccccc3)ncnc21)NCc1ccc2c(c1)OCO2 do in these assays?
EWS-Fli block: 13.9; XiGFP reactiv: 0.2; LGR2 inh: -11.8; TROY signal inh: 4.8; FN deposit inh: 5.7; TWEAK-Fn14 inh: -13.7

How did CCOc1ccc(-c2cc(C(=O)NN)[nH]n2)cc1 do in these assays?
EWS-Fli block: 8.0; XiGFP reactiv: 0.2; LGR2 inh: -11.8; TROY signal inh: -49.6; FN deposit inh: -2.3; TWEAK-Fn14 inh: -8.3

Results for CCC(=O)Nc1cccc(C(=O)/C=C/c2ccccc2)c1 ?
TROY signal inh: 8.2; TWEAK-Fn14 inh: 64.8*

Results for CC[C@@H](C)C(C(=O)N1CCN(C(=O)OC(C)(C)C)CC1)n1cc(-c2cn([C@@H](C)C(=O)N3CCN(C(=O)OC(C)(C)C)CC3)nn2)nn1 (stereo partly specified) ?
EWS-Fli block: 0.3; XiGFP reactiv: 0.0; TROY signal inh: 54.6*; FN deposit inh: 13.4; TWEAK-Fn14 inh: -21.6

Results for CCCNC(=O)C[C@@H]1CC[C@@H]2[C@H](COC[C@H](O)CN2Cc2ccncc2)O1 ?
EWS-Fli block: 1.6; XiGFP reactiv: -0.1; LGR2 inh: 3.0; FN deposit inh: 8.2
